This sample holds only a part of the variants without activity.
B1: tRNA (parent)
chain: CUCUCGGUAGCCAAGUUGGUUUAAGGCGCAAGACUUUAAUUUAUCACUACGAAAUCUUGAGAUCGGGCGUUCGACUCGCCCCCGGGAGAUUUUUUCCUCGAGCAA

Variants of: B1
Experiment: nonsense suppression (GFP-seq) (ratio to wild type); higher = more function; SUP4oc tRNA, yeast GFP reporter sort-seq
Outline: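 To measure nonsense suppression, tRNA variants from a library carrying ~3% random mutations were integrated into the yeast genome alongside RFP and a GFP ochre reporter under galactose control. Growth took place in raffinose/galactose medium supplemented with 80 mg/L adenine, followed by sorting into GFP/RFP bins and Illumina sequencing of each bin (phred ≥30). For each variant with ≥100 reads and ≥30 cells, the bin median GFP/RFP values were weighted by its estimated cell share per bin and referenced to the unmutated parent tRNA.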

Going from U16A U71G C75G to G18A A24C, the nonsense suppression rises from at most 0.026 to 0.0483.

Going from U17G U63A C75A G85A to U16G C29U, the nonsense suppression rises from 1.08 to 1.11.

Compared with G15A C68U, U16C C82A G85A is lower in nonsense suppression: 0.0272 for the first, at most 0.026 for the second.

Going from U16A U17G to U17G C83A, the nonsense suppression falls from 1.16 to at most 0.026.

G18A G25U G67C and G15U A23G U55G cannot be ordered by nonsense suppression: at most 0.026 for the first, at most 0.026 for the second.

G18U G59A and G15C A23G G61A cannot be ordered by nonsense suppression: at most 0.026 for the first, at most 0.026 for the second.

Going from U16A G28A to A14U G84A, the nonsense suppression falls from 1.11 to at most 0.026.

Going from U17C G28C C75G to G18A A54U, the nonsense suppression falls from 1.02 to at most 0.026.

G19A A23C G85U and G18C G19A G66A cannot be ordered by nonsense suppression: at most 0.026 for the first, at most 0.026 for the second.

A14U G61C C79U and U16C C68A G88U cannot be ordered by nonsense suppression: at most 0.026 for the first, at most 0.026 for the second.

First: U16G G25C
Second: U16C A60G G86C
The nonsense suppression of the first is higher: 0.2 for the first, at most 0.026 for the second.

First: G15C U22G A23C
Second: U17G G61C
The nonsense suppression of the first is lower: at most 0.026 for the first, 0.371 for the second.

Compared with U17G G61U, U16G A23G is lower in nonsense suppression: 0.832 for the first, 0.129 for the second.

First: U16A G73A
Second: U17C U21G
The nonsense suppression of the first is lower: 0.63 for the first, 0.801 for the second.

G15C G18U U76G A87G and U16G U57A C64U G66U G69A cannot be ordered by nonsense suppression: at most 0.026 for the first, at most 0.026 for the second.

Going from G15A G59C A87C to G19A U63G, the nonsense suppression rises from at most 0.026 to 0.143.

Compared with U16C C83U, U16G U22A is higher in nonsense suppression: 0.5 for the first, 0.872 for the second.

First: A14U G61A
Second: U17G A54U
The nonsense suppression of the first is lower: 0.0341 for the first, 1.16 for the second.

Going from U17G A54C to U16A G78U, the nonsense suppression falls from 0.64 to 0.188.

First: G18A U20G
Second: A14U U57G
The nonsense suppression of the first is higher: 0.905 for the first, at most 0.026 for the second.

Compared with U16G A54U U63G, U16A G85A is higher in nonsense suppression: 0.278 for the first, 1.03 for the second.

Compared with G15U C29U, U17C U76C is higher in nonsense suppression: at most 0.026 for the first, 1.09 for the second.

Going from U17G U22G to U17C C72G, the nonsense suppression falls from 1.04 to at most 0.026.

First: G19A A31G
Second: U16C U21C A31U
The nonsense suppression of the first is lower: 0.0307 for the first, 0.204 for the second.

Going from U16C G78A to U16C G78U, the nonsense suppression falls from 0.837 to 0.454.

G15A U21C C34G U35G U58A and G15C G67A cannot be ordered by nonsense suppression: at most 0.026 for the first, at most 0.026 for the second.

Going from U16C G61U G73A to U17A G28A G85A, the nonsense suppression rises from 0.438 to 1.02.

U17A A54G G85U and G15U U17A U55C cannot be ordered by nonsense suppression: at most 0.026 for the first, at most 0.026 for the second.

First: U16G U76C
Second: G15A C80U
The nonsense suppression of the first is higher: 1.07 for the first, 0.167 for the second.

Going from G15A G61C to U17C G84A, the nonsense suppression rises from 0.034 to 0.048.

Going from G15U C68G to U17C U63A, the nonsense suppression rises from at most 0.026 to 0.197.

First: U17C U63G
Second: U17C U63C
The nonsense suppression of the first is lower: 0.804 for the first, 1.18 for the second.

A14U G66A and U17A G26U A89U cannot be ordered by nonsense suppression: at most 0.026 for the first, at most 0.026 for the second.

Going from U16G G78C to U17A G78U, the nonsense suppression rises from 0.113 to 0.186.

First: U17A G78A
Second: G18U G19A
The nonsense suppression of the first is higher: 0.449 for the first, at most 0.026 for the second.

Going from U16A U22G C79U to U17G U21G G61U, the nonsense suppression falls from 0.208 to 0.0263.

Going from G19A C64G C68U C82A to U17G U21G, the nonsense suppression rises from at most 0.026 to 0.717.

Compared with U17G U21C, U17G U21A is higher in nonsense suppression: 1.05 for the first, 1.16 for the second.

Going from U17A A30G to U16A A33G, the nonsense suppression falls from 0.369 to 0.0423.

Compared with U17C U22A, U16A U20G is higher in nonsense suppression: 0.758 for the first, 1.11 for the second.

First: U16A U20C
Second: U17G U63C
The nonsense suppression of the first is lower: 0.193 for the first, 0.799 for the second.

U17G C68A G69U and G18C A54G cannot be ordered by nonsense suppression: at most 0.026 for the first, at most 0.026 for the second.

Source: the RNAGym collection of RNA variant scans (doi:10.1101/gad.245936.114)
